The record followed here is ChEMBL document CHEMBL1149106, “Design, synthesis, and evaluation of aza-peptide epoxides as selective and potent inhibitors of caspases-1, -3, -6, and -8” (J Med Chem, 2004).

Calls of active or inactive are those of the source. The rule behind the calls is not given here. Some results are limits rather than exact numbers.

Chain of Caspase-8 (Homo sapiens) (Q14790 217-374 limits assumed): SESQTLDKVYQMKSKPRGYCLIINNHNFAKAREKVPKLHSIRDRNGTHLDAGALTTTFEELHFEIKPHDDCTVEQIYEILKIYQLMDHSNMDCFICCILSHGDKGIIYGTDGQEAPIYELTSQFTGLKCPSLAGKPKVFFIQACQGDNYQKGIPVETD
Chain of Caspase-8 (Homo sapiens) (Q14790 385-479 limits assumed): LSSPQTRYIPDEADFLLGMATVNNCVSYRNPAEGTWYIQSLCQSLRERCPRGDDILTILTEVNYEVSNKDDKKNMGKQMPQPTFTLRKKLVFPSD
Chain of Plasmepsin II (Plasmodium falciparum) (P46925 125-453 limits assumed): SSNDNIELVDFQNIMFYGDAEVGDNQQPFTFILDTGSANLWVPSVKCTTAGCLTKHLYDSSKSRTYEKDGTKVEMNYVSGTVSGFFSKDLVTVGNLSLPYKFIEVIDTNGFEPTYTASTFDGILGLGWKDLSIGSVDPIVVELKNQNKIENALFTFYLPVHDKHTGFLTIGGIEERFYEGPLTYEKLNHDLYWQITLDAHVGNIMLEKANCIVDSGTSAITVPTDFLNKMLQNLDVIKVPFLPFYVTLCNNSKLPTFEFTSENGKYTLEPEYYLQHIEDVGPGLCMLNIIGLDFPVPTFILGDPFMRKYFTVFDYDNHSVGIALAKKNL
Chain of Granzyme B (Homo sapiens) (P10144 whole entry): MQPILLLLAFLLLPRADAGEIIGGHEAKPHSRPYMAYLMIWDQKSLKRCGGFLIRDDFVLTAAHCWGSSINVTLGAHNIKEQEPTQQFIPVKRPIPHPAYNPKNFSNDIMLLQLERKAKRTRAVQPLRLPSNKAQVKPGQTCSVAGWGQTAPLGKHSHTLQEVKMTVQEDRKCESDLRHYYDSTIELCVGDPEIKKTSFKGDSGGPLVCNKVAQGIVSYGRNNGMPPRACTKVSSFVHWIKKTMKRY

The target in the first assay is T1, Caspase-6 (Homo sapiens) (UniProt P55212).
T1 sequence (whole entry): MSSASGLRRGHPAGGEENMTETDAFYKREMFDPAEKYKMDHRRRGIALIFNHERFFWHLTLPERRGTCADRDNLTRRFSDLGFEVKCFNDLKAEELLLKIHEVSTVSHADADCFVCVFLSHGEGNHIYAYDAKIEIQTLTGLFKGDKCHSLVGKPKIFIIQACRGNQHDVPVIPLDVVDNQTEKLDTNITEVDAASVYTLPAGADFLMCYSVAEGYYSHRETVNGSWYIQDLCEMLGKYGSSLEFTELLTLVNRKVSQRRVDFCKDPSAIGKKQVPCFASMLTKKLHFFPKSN
The assay is described as follows: Second-order inhibition rate of caspase-6 was determined by progress curve method. Summed up:
(§1)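 Caspases-3, -6 and -8 were assayed in 50 mM HEPES, 100 mM NaCl, 0.1% (w/v) CHAPS, 10% (w/v) sucrose and 10 mM DTT, pH 7.4. Substrate: Cbz-DEVD-AFC or Cbz-DEVD-AMC.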
Regarding `CCOC(=O)[C@@H]1O[C@H]1C(=O)N(CC(=O)O)NC(=O)[C@@H](NC(=O)C(CCC(=O)O)NC(=O)[C@H](CC(=O)O)NC(=O)OCc1ccccc1)C(C)C` (some centres not stated), the k2 was determined as 475 M⁻¹ s⁻¹.
The same measure, in the same setting: the value for `CCOC(=O)[C@@H]1O[C@H]1C(=O)N(CC(=O)O)NC(=O)[C@@H](NC(=O)[C@H](CCC(=O)O)NC(=O)[C@@H](NC(=O)OCc1ccccc1)[C@@H](C)CC)[C@@H](C)O` was 34000 M⁻¹ s⁻¹.

Another assay deals with T2, Caspase-3 (Homo sapiens) (UniProt P42574).
T2 sequence (whole entry): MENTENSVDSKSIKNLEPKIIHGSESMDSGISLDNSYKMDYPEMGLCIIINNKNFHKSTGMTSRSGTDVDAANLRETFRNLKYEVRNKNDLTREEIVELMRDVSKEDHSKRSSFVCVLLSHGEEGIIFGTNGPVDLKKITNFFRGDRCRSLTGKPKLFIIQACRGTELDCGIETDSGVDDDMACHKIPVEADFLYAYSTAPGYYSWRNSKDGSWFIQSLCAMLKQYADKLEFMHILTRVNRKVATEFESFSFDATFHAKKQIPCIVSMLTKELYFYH
The experiment in a line: Second-order inhibition rate of caspase-3 was determined by progress curve method. Summed up:
as §1
In turn, `CCOC(=O)[C@@H]1O[C@H]1C(=O)N(CC(=O)O)NC(=O)[C@@H](NC(=O)C(CCC(=O)O)NC(=O)[C@H](CC(=O)O)NC(=O)OCc1ccccc1)C(C)C` (some centres not stated) yielded a k2 of 464000 M⁻¹ s⁻¹.
`CCOC(=O)[C@@H]1O[C@H]1C(=O)N(CC(=O)O)NC(=O)[C@@H](NC(=O)[C@H](CCC(=O)O)NC(=O)[C@@H](NC(=O)OCc1ccccc1)[C@@H](C)CC)[C@@H](C)O` had a k2 of 2630 M⁻¹ s⁻¹.

Another assay addresses Granzyme B (Homo sapiens) (UniProt P10144). The assay is described as follows: Tested for inhibition of granzyme B by the compound.
On to `CCOC(=O)[C@@H]1O[C@H]1C(=O)N(CC(=O)O)NC(=O)[C@@H](NC(=O)C(CCC(=O)O)NC(=O)[C@H](CC(=O)O)NC(=O)OCc1ccccc1)C(C)C` (some centres not stated), for which the k obs / 1 is below 0.1 M⁻¹ s⁻¹.

Another assay concerns the target Plasmepsin II (Plasmodium falciparum) (UniProt P46925). The experiment in a line: Inhibition of plasmepsin-2 from Plasmodium falciparum; NI = No Inhibition.
`CCOC(=O)[C@@H]1O[C@H]1C(=O)N(CC(=O)O)NC(=O)[C@@H](NC(=O)C(CCC(=O)O)NC(=O)[C@H](CC(=O)O)NC(=O)OCc1ccccc1)C(C)C` (some centres not stated): the “k obs / 1” value was “inactive”.

Another assay addresses T3, Papain (Carica papaya) (UniProt P00784).
T3 sequence (whole entry): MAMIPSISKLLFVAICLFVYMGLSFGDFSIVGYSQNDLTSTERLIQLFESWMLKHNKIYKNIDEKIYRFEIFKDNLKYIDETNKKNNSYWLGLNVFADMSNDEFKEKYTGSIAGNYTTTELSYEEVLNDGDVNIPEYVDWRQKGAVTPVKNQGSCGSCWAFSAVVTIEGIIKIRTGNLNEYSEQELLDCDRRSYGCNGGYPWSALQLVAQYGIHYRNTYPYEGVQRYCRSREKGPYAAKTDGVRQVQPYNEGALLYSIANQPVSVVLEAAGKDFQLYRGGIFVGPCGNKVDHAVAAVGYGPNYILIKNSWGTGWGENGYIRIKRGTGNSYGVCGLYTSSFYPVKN
The assay is described as follows: Tested for inhibition of papain by the compound; NI = No Inhibition.
Regarding `CCOC(=O)[C@@H]1O[C@H]1C(=O)N(CC(=O)O)NC(=O)[C@@H](NC(=O)C(CCC(=O)O)NC(=O)[C@H](CC(=O)O)NC(=O)OCc1ccccc1)C(C)C` (some centres not stated), the “k obs / 1” value was “inactive”.

For the next assay, the target named is Cathepsin D (Homo sapiens) (UniProt P07339). The experiment in a line: Tested for inhibition of human cathepsin D by the compound; NI = No Inhibition.
Chain of Cathepsin D (Homo sapiens) (P07339 65-162 limits assumed): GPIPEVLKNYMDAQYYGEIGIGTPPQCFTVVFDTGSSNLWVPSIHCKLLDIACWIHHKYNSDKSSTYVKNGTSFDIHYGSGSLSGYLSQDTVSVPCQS
Chain of Cathepsin D (Homo sapiens) (P07339 169-412 limits assumed): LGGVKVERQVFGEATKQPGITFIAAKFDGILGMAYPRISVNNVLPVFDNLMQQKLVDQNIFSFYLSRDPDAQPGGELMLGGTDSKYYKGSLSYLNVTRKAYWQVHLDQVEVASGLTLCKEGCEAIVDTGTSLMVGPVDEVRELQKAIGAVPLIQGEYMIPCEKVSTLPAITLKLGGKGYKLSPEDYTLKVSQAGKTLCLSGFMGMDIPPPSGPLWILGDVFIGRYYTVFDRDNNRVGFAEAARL
On to `CCOC(=O)[C@@H]1O[C@H]1C(=O)N(CC(=O)O)NC(=O)[C@@H](NC(=O)C(CCC(=O)O)NC(=O)[C@H](CC(=O)O)NC(=O)OCc1ccccc1)C(C)C` (some centres not stated), for which the “k obs / 1” value is “inactive”.

In another assay the target is Cathepsin B (Homo sapiens) (UniProt P07858). The experiment in a line: Tested for inhibition of cathepsin B by the compound; NI = No Inhibition.
Turning to `CCOC(=O)[C@@H]1O[C@H]1C(=O)N(CC(=O)O)NC(=O)[C@@H](NC(=O)C(CCC(=O)O)NC(=O)[C@H](CC(=O)O)NC(=O)OCc1ccccc1)C(C)C` (some centres not stated), the “k obs / 1” value was “inactive”.

In another assay the target is Human immunodeficiency virus type 1 protease (Human immunodeficiency virus 1) (UniProt Q72874). The assay is described as follows: Tested for inhibition of HIV-1 protease by the compound; NI = No Inhibition.
Turning to `CCOC(=O)[C@@H]1O[C@H]1C(=O)N(CC(=O)O)NC(=O)[C@@H](NC(=O)C(CCC(=O)O)NC(=O)[C@H](CC(=O)O)NC(=O)OCc1ccccc1)C(C)C` (some centres not stated), the “k obs / 1” value was “inactive”.

A further assay addresses T4, Caspase-1 (Homo sapiens) (UniProt P29466).
T4 sequence (whole entry): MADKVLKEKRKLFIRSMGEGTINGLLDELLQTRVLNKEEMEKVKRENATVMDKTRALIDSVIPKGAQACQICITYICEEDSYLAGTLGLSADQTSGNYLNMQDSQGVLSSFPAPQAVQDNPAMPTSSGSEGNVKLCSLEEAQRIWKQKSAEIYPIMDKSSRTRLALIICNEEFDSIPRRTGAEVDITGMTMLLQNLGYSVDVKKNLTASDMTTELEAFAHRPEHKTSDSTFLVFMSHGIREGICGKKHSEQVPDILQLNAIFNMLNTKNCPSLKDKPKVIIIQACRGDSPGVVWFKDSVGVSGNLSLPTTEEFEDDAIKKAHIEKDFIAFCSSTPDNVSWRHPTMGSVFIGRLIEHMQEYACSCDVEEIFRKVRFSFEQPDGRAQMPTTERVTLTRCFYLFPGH
The assay is described as follows: Second-order inhibition rate of caspase-1 was determined by progress curve method. The method, boiled down:
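Caspase-1 assay buffer: 100 mM HEPES, 0.5 mM EDTA, 20% (v/v) glycerol, 5 mM DTT, pH 7.5. Substrate: Ac-YVAD-AMC.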
`CCOC(=O)[C@@H]1O[C@H]1C(=O)N(CC(=O)O)NC(=O)[C@@H](NC(=O)C(CCC(=O)O)NC(=O)[C@H](CC(=O)O)NC(=O)OCc1ccccc1)C(C)C` (some centres not stated) came in with a k2 of 4320 M⁻¹ s⁻¹.
On the same count and under the same terms, the value for `CCOC(=O)[C@@H]1O[C@H]1C(=O)N(CC(=O)O)NC(=O)[C@@H](NC(=O)[C@H](CCC(=O)O)NC(=O)[C@@H](NC(=O)OCc1ccccc1)[C@@H](C)CC)[C@@H](C)O` was 13300 M⁻¹ s⁻¹.

Another assay deals with Pepsin A (Sus scrofa) (UniProt P00791). The assay is described as follows: Tested for inhibition of porcine pepsin by the compound; NI = No Inhibition.
Chain of Pepsin A (Sus scrofa) (P00791 60-385 limits assumed): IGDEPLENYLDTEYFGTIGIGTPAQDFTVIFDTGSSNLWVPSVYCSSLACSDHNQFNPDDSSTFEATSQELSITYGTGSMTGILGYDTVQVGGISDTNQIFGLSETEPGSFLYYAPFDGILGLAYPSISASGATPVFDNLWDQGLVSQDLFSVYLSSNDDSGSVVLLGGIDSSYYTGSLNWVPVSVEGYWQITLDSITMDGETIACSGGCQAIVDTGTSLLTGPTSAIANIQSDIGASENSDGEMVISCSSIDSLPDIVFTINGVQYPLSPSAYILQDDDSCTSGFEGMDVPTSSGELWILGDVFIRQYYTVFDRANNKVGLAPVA
Take `CCOC(=O)[C@@H]1O[C@H]1C(=O)N(CC(=O)O)NC(=O)[C@@H](NC(=O)C(CCC(=O)O)NC(=O)[C@H](CC(=O)O)NC(=O)OCc1ccccc1)C(C)C` (some centres not stated): the “k obs / 1” value is “inactive”.

For a further assay, the system named is Cathepsin B. The experiment in a line: Tested for inhibition of cathepsin B by the compound; NI = No Inhibition.
`CCOC(=O)[C@@H]1O[C@H]1C(=O)N(CC(=O)O)NC(=O)[C@@H](NC(=O)C(CCC(=O)O)NC(=O)[C@H](CC(=O)O)NC(=O)OCc1ccccc1)C(C)C` (some centres not stated): the “k obs / 1” value is “inactive”.

A further assay concerns the target Caspase-8 (Homo sapiens) (UniProt Q14790). The experiment in a line: Second-order inhibition rate of caspase-8 was determined by progress curve method. The method, boiled down: as §1
Turning to `CCOC(=O)[C@@H]1O[C@H]1C(=O)N(CC(=O)O)NC(=O)[C@@H](NC(=O)C(CCC(=O)O)NC(=O)[C@H](CC(=O)O)NC(=O)OCc1ccccc1)C(C)C` (some centres not stated), the k2 was 785 M⁻¹ s⁻¹.
`CCOC(=O)[C@@H]1O[C@H]1C(=O)N(CC(=O)O)NC(=O)[C@@H](NC(=O)[C@H](CCC(=O)O)NC(=O)[C@@H](NC(=O)OCc1ccccc1)[C@@H](C)CC)[C@@H](C)O` came in with a k2 of 8800 M⁻¹ s⁻¹.

System in the next assay: not listed separately
The assay is described as follows: Tested for inhibition of chymotrypsinogen by the compound; NI = No Inhibition.
In the case of `CCOC(=O)[C@@H]1O[C@H]1C(=O)N(CC(=O)O)NC(=O)[C@@H](NC(=O)C(CCC(=O)O)NC(=O)[C@H](CC(=O)O)NC(=O)OCc1ccccc1)C(C)C` (some centres not stated), the “k obs / 1” value was “inactive”.
